{"source": "ChEMBL document CHEMBL3739255", "about": "“Novel Series of Dihydropyridinone P2X7 Receptor Antagonists” (J Med Chem, 2015)", "key": {"[1]": {"target": "Prostacyclin receptor (Homo sapiens) (UniProt P43119)", "sequence (P43119 whole entry)": "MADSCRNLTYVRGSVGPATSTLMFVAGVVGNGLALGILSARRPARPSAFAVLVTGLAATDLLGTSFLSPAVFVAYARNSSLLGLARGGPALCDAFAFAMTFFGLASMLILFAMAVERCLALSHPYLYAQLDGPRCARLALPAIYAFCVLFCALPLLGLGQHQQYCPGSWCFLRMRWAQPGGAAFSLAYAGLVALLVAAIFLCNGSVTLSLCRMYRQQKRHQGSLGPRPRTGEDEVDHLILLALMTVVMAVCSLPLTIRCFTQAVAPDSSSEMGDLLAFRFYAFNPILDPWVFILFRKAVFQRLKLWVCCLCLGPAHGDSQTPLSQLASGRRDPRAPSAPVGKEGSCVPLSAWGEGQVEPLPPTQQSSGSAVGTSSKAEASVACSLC", "assay": "Inhibition of human PGI2 receptor at 10 uM by radioligand binding assay", "in_short": "(§1)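 Outsourced broad receptor-screening panel of 78 targets, each tested at a single 10 uM concentration; read-out is percent inhibition. Detailed conditions are given only in the Supporting Information.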"}, "[2]": {"target": "5-hydroxytryptamine receptor 3A (Homo sapiens) (UniProt P46098)", "assay": "Inhibition of human 5-HT3 receptor at 10 uM", "in_short": "(§2)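 Commercial receptor scan across a 78-target panel, with percent inhibition measured at a test concentration of 10 uM.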"}, "[3]": {"target": "D(3) dopamine receptor (Homo sapiens) (UniProt P35462)", "assay": "Inhibition of human dopamine D3 receptor at 10 uM", "in_short": "as §1"}, "[4]": {"target": "5-hydroxytryptamine receptor 7 (Homo sapiens) (UniProt P34969)", "assay": "Inhibition of human 5-HT7 receptor at 10 uM by radioligand binding assay", "in_short": "as §2"}, "[5]": {"target": "Adenosine receptor A1 (Homo sapiens) (UniProt P30542)", "assay": "Inhibition of human adenosine A1 receptor at 10 uM", "in_short": "as §1"}, "[6]": {"target": "5-hydroxytryptamine receptor 2B (Homo sapiens) (UniProt P41595)", "sequence (P41595 whole entry)": "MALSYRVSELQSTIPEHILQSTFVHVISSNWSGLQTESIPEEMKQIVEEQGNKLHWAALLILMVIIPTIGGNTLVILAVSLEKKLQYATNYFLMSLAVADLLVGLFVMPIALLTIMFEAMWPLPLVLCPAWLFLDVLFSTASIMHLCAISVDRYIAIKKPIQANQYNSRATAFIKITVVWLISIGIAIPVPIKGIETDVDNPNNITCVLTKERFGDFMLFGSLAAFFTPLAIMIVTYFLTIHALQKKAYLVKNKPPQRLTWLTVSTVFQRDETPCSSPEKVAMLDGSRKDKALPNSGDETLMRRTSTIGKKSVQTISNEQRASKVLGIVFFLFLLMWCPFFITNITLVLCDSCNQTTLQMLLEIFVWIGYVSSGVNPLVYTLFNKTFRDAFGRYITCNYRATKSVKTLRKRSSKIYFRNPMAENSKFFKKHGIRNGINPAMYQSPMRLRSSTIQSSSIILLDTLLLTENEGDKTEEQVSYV", "assay": "Inhibition of human 5-HT2B receptor at 10 uM by radioligand binding assay", "in_short": "as §2"}, "[7]": {"target": "B2 bradykinin receptor (Homo sapiens) (UniProt P30411)", "sequence (P30411 whole entry)": "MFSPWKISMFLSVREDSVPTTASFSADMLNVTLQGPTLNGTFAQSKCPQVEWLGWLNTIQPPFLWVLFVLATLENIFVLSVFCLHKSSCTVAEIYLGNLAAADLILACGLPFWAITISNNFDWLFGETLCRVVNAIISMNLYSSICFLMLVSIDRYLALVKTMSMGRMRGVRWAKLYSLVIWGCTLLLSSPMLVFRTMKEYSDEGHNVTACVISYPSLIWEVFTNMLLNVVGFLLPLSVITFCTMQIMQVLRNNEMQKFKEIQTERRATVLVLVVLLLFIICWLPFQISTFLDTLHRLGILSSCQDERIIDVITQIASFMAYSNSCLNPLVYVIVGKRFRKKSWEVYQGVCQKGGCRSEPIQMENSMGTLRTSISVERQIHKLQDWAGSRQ", "assay": "Inhibition of human bradykinin 2 receptor at 10 uM by radioligand binding assay", "in_short": "as §1"}, "[8]": {"organism": "Rattus norvegicus", "assay": "Inhibition of rat L-type calcium channel verapamil binding site at 10 uM", "in_short": "as §1"}, "[9]": {"target": "Glucocorticoid receptor (Homo sapiens) (UniProt P04150)", "sequence (P04150 whole entry)": "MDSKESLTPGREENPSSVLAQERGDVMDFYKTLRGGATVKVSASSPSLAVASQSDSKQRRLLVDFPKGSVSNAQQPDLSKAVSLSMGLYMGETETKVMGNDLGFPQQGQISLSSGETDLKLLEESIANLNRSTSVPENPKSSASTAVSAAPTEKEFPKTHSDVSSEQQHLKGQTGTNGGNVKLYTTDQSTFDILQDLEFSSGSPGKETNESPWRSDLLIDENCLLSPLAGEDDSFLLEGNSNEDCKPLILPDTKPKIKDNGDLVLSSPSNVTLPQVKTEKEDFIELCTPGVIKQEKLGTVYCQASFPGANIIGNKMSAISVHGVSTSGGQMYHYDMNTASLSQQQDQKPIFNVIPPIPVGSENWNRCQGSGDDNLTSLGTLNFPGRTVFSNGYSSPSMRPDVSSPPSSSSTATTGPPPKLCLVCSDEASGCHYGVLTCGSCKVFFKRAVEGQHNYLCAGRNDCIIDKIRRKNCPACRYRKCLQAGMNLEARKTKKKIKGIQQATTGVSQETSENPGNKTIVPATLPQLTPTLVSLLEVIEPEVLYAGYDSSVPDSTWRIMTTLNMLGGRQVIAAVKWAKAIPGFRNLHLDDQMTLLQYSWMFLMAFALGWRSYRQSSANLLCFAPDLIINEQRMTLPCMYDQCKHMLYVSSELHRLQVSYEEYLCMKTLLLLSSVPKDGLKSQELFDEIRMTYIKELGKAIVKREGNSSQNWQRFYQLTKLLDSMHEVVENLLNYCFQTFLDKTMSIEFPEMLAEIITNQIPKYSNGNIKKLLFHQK", "assay": "Inhibition of human glucocorticoid receptor at 10 uM by radioligand binding assay", "in_short": "as §1"}, "[10]": {"target": "Beta-2 adrenergic receptor (Homo sapiens) (UniProt P07550)", "sequence (P07550 whole entry, looked up)": "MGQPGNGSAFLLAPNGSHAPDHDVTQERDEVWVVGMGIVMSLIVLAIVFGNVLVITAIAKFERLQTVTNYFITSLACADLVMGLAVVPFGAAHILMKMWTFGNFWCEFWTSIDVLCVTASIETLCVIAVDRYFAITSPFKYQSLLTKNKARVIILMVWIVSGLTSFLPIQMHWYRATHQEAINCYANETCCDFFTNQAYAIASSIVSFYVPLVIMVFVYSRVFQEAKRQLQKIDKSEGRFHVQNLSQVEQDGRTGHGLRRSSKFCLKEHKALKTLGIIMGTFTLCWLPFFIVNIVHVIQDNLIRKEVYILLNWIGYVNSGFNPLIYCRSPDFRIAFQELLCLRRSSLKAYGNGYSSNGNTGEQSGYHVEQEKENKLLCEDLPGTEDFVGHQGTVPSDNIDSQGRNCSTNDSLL", "assay": "Inhibition of human beta2-adrenoceptor at 10 uM by radioligand binding assay", "in_short": "as §1"}, "[11]": {"target": "Muscarinic acetylcholine receptor M1 (Homo sapiens) (UniProt P11229)", "sequence (P11229 whole entry)": "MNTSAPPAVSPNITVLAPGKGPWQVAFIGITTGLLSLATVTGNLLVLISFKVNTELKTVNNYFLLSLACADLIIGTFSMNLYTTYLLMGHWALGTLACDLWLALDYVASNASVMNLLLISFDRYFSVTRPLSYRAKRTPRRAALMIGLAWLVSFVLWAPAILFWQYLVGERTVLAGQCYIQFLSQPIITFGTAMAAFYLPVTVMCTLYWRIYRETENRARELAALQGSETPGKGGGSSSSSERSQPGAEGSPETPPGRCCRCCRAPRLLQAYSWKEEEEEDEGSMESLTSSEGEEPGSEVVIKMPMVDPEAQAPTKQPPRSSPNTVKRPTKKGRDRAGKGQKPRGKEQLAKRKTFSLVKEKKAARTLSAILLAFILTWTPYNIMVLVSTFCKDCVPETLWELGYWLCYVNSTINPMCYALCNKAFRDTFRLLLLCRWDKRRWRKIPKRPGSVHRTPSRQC", "assay": "Inhibition of human muscarinic M1 receptor at 10 uM", "in_short": "as §1"}, "[12]": {"target": "Beta-1 adrenergic receptor (Homo sapiens) (UniProt P08588)", "assay": "Inhibition of human beta1-adrenoceptor at 10 uM by radioligand binding assay", "in_short": "as §1"}, "[13]": {"target": "D(4) dopamine receptor (Homo sapiens) (UniProt P21917)", "sequence (P21917 whole entry)": "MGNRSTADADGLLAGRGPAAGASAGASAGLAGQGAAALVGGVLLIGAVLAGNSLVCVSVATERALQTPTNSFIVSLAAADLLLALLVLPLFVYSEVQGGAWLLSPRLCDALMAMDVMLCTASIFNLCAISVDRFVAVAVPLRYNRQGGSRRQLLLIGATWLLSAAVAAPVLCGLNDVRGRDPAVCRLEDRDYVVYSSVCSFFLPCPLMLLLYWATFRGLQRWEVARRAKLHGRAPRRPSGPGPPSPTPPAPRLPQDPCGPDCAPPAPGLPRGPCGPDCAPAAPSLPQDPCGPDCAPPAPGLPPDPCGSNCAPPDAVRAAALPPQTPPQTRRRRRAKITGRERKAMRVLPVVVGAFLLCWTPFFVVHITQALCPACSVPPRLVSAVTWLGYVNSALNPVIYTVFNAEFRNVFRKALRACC", "assay": "Inhibition of human dopamine D4.4 receptor at 10 uM", "in_short": "as §1"}, "[14]": {"target": "Neuropeptide Y receptor type 2 (Homo sapiens) (UniProt P49146)", "sequence (P49146 whole entry)": "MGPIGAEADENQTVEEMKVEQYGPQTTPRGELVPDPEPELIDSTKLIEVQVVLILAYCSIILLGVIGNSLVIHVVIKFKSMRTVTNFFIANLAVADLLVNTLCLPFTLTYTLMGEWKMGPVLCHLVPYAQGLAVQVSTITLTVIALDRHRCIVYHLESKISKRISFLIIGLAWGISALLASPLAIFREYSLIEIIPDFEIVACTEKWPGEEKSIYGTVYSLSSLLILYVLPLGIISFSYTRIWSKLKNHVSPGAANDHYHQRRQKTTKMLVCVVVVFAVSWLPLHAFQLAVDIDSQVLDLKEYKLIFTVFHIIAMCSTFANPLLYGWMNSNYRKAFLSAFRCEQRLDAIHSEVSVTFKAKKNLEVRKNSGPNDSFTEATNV", "assay": "Inhibition of human neuropeptide Y2 receptor at 10 uM by radioligand binding assay", "in_short": "as §1"}, "[15]": {"tested_on": "Plasma", "assay": "Metabolic stability in human plasma at 10 uM after 4 hrs by LC/MS/MS analysis", "format": "ADME, cell-free"}, "[16]": {"target": "Small conductance calcium-activated potassium channel (Rattus norvegicus) (UniProt P70604+P70606+P70605)", "assay": "Inhibition of rat small conductance calcium-activated potassium channel at 10 uM by radioligand binding assay", "format": "protein assay", "in_short": "(§3)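 Single-concentration screen at 10 uM in a commercial 78-receptor panel run by CEREP; results are given as % inhibition.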"}, "[17]": {"target": "Adenosine receptor A2a (Homo sapiens) (UniProt P29274)", "assay": "Inhibition of human adenosine A2A receptor at 10 uM by radioligand binding assay", "in_short": "as §1"}, "[18]": {"target": "Sodium-dependent noradrenaline transporter (Homo sapiens) (UniProt P23975)", "assay": "Inhibition of human norepinephrine transporter at 10 uM", "in_short": "as §1"}, "[19]": {"target": "Kappa-type opioid receptor (Rattus norvegicus) (UniProt P34975)", "sequence (P34975 whole entry)": "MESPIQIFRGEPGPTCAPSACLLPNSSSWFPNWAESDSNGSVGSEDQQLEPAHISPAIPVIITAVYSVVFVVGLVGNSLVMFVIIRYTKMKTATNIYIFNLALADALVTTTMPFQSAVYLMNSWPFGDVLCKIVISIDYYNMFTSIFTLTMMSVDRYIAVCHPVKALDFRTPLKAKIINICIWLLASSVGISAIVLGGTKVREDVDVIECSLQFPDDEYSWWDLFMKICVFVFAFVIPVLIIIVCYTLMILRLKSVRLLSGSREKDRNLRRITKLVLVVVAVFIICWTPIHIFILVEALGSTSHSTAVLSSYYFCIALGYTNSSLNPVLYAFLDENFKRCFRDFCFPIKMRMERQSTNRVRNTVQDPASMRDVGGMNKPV", "assay": "Inhibition of rat kappa opioid receptor at 10 uM by radioligand binding assay", "in_short": "as §3"}, "[20]": {"assay": "Oral bioavailability in rat at 2 mg/kg administered as single dose", "format": "ADME, organism-based", "conditions": "in vivo", "in_short": "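Rats given a single dose, iv 0.5 mg/kg or po 2 mg/kg, with n ≥ 2 per time point. Bioavailability is derived from the po and iv exposures. Vdss is reported in L/kg.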"}, "[21]": {"target": "P2X purinoceptor 1 (Homo sapiens, UniProt P51575)", "assay": "Inhibition of P2X1R (unknown origin)", "in_short": "(§4)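 Selectivity at other P2X receptor subtypes, read as IC50 in a FLIPR Ca2+ flux assay.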"}, "[22]": {"target": "T1, P2X purinoceptor 7 (Homo sapiens, UniProt Q99572)", "T1 sequence (Q99572 whole entry)": "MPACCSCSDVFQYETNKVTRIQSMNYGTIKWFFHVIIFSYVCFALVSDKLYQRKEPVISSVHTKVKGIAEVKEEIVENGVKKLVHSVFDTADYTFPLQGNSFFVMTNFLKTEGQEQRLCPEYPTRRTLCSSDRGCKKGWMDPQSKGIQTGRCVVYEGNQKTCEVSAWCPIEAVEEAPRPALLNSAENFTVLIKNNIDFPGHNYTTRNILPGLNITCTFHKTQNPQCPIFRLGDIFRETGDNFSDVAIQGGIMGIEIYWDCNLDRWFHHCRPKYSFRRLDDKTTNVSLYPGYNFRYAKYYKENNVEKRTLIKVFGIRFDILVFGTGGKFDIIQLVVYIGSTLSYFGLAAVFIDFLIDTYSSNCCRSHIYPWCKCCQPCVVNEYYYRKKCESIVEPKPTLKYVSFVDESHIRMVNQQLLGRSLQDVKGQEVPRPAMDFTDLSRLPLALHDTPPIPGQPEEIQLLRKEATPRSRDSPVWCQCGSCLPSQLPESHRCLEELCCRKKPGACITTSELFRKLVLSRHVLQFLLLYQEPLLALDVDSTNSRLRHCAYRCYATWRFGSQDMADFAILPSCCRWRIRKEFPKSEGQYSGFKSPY", "assay": "Antagonist activity at human P2X7R expressed in BzATP-stimulated human 1321N1 cells incubated for 20 mins followed by BzATP stimulation measured every 1 sec for 60 secs followed by 3 sec intervals for 4 mins by FLIPR Ca2+ assay in presence of ionomycin", "format": "cell-based", "in_short": "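1321N1 cells stably expressing human P2X7R, stimulated with BzATP; calcium flux read on FLIPR. IC50 is the mean of n ≥ 2 runs, each including a positive control.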"}, "[23]": {"target": "Glutamate NMDA receptor (Rattus norvegicus) (UniProt P35439+Q00959+Q00960+Q00961+Q62645+Q8VHN2+Q9R1M7)", "assay": "Inhibition of rat NMDA receptor PCP binding site at 10 uM", "format": "protein-complex assay", "in_short": "as §1"}, "[24]": {"target": "P2X purinoceptor 3 (Homo sapiens, UniProt P56373)", "assay": "Inhibition of P2X3R (unknown origin)", "in_short": "as §4"}, "[25]": {"target": "Type-1 angiotensin II receptor (Homo sapiens) (UniProt P30556)", "sequence (P30556 whole entry)": "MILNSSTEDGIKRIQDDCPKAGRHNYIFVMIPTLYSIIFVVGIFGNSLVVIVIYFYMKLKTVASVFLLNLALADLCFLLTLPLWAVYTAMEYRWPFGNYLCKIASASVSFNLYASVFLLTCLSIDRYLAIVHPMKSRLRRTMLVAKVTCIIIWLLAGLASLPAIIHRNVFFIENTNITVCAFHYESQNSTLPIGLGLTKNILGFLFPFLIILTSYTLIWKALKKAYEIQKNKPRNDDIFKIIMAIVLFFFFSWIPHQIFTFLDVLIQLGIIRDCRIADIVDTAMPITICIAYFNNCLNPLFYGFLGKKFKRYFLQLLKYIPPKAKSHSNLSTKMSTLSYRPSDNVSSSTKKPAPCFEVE", "assay": "Inhibition of human angiotensin 2 receptor 1 at 10 uM", "in_short": "as §1"}, "[26]": {"target": "Histamine H1 receptor (Homo sapiens) (UniProt P35367)", "assay": "Inhibition of human histamine H1 receptor at 10 uM", "in_short": "as §1"}, "[27]": {"target": "Mu-type opioid receptor (Homo sapiens) (UniProt P35372)", "sequence (P35372 whole entry)": "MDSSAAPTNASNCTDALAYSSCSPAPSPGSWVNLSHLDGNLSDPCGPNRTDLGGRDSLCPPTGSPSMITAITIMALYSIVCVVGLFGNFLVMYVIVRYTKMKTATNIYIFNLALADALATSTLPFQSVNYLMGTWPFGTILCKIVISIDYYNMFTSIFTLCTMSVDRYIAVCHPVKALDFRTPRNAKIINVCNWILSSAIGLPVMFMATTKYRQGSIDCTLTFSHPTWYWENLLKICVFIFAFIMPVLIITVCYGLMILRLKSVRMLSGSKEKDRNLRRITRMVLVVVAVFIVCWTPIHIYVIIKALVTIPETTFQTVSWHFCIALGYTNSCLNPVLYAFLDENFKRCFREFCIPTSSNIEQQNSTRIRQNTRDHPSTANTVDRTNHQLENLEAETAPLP", "assay": "Inhibition of human mu opioid receptor at 10 uM by radioligand binding assay", "in_short": "as §1"}, "[28]": {"target": "Endothelin-1 receptor (Homo sapiens) (UniProt P25101)", "assay": "Inhibition of human ETA receptor at 10 uM by radioligand binding assay", "in_short": "as §2"}, "[29]": {"target": "P2X purinoceptor 4 (Homo sapiens, UniProt Q99571)", "assay": "Inhibition of P2X4R (unknown origin)", "in_short": "as §4"}, "[30]": {"target": "D(2) dopamine receptor (Homo sapiens) (UniProt P14416)", "assay": "Inhibition of human dopamine D2S receptor at 10 uM", "in_short": "as §1"}, "[31]": {"organism": "Rattus norvegicus", "assay": "Inhibition of rat Voltage-gated potassium channel at 10 uM", "in_short": "as §1"}, "[32]": {"organism": "Rattus norvegicus", "assay": "Inhibition of rat bombesin receptor at 10 uM", "in_short": "as §3"}}, "data": [{"smiles": "Cc1cc(Cl)c(OCCO)cc1NC(=O)C1=CNC(=O)C[C@H]1c1ccc(F)cc1", "values": [{"measurement": "inhibition", "setting": "[1]", "value": "< 30", "unit": "%"}, {"measurement": "inhibition", "setting": "[2]", "value": "< 30", "unit": "%"}, {"measurement": "inhibition", "setting": "[3]", "value": "< 30", "unit": "%"}, {"measurement": "inhibition", "setting": "[4]", "value": "< 30", "unit": "%"}, {"measurement": "inhibition", "setting": "[5]", "value": "< 30", "unit": "%"}, {"measurement": "inhibition", "setting": "[6]", "value": "< 30", "unit": "%"}, {"measurement": "inhibition", "setting": "[7]", "value": "< 30", "unit": "%"}, {"measurement": "inhibition", "setting": "[8]", "value": "< 30", "unit": "%"}, {"measurement": "inhibition", "setting": "[9]", "value": "< 30", "unit": "%"}, {"measurement": "inhibition", "setting": "[10]", "value": "< 30", "unit": "%"}, {"measurement": "inhibition", "setting": "[11]", "value": "< 30", "unit": "%"}, {"measurement": "inhibition", "setting": "[12]", "value": "< 30", "unit": "%"}, {"measurement": "inhibition", "setting": "[13]", "value": "< 30", "unit": "%"}, {"measurement": "inhibition", "setting": "[14]", "value": "< 30", "unit": "%"}, {"measurement": "Stability", "setting": "[15]", "value": "Stable"}, {"measurement": "inhibition", "setting": "[16]", "value": "< 30", "unit": "%"}, {"measurement": "inhibition", "setting": "[17]", "value": "< 30", "unit": "%"}, {"measurement": "inhibition", "setting": "[18]", "value": "< 30", "unit": "%"}, {"measurement": "inhibition", "setting": "[19]", "value": "< 30", "unit": "%"}, {"measurement": "bioavailability", "setting": "[20]", "value": 74, "unit": "%"}, {"measurement": "IC50", "setting": "[21]", "value": "> 10", "unit": "µM"}, {"measurement": "IC50", "setting": "[22]", "value": 0.023, "unit": "µM"}, {"measurement": "inhibition", "setting": "[23]", "value": "< 30", "unit": "%"}, {"measurement": "IC50", "setting": "[24]", "value": "> 10", "unit": "µM"}, {"measurement": "inhibition", "setting": "[25]", "value": "< 30", "unit": "%"}, {"measurement": "inhibition", "setting": "[26]", "value": "< 30", "unit": "%"}, {"measurement": "inhibition", "setting": "[27]", "value": "< 30", "unit": "%"}, {"measurement": "inhibition", "setting": "[28]", "value": "< 30", "unit": "%"}, {"measurement": "IC50", "setting": "[29]", "value": "> 10", "unit": "µM"}, {"measurement": "inhibition", "setting": "[30]", "value": "< 30", "unit": "%"}, {"measurement": "inhibition", "setting": "[31]", "value": "< 30", "unit": "%"}, {"measurement": "inhibition", "setting": "[32]", "value": "< 30", "unit": "%"}]}]}
